# In PubChem BioAssay AID504768 (Southern Research Specialized Biocontainment Screening …, 2011):
# Assay: protection of E. coli UTI89 from K1F – UTI89 strain, C7 control, set 4, capsule biogenesis inhibitor project, confirmation (AID 504768)
# Details: E. coli UTI89 K1F phage lysis inhibition, OD600; measured here: cytotoxicity CC50
# Procedure, shortened: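 System: E. coli UTI89 K1 and kpsM mutant; Medium: LB, cultures diluted 1:100; Probe or stimulus: K1F phage, added after compound pre-incubation; Doses: DMSO at 1% final; Schedule: 1.25 h compound pre-incubation at 37 °C shaking, lysis read 3 h post-phage; Technique: OD600 absorbance; Repeats: four replicate wells per compound concentration.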
row,Structure (SMILES),CC50
1,O=C(Nc1nc2c(F)cc(F)cc2s1)c1cccnc1,> 300 µM
2,O=C(Nc1nc2c(Cl)cc(Cl)cc2s1)c1ccccn1,3.55 µM
3,O=C(Nc1nc2c(F)cc(F)cc2s1)c1ccncc1,71.8 µM
4,Cc1cc(C)c2nc(NC(=O)c3ccccn3)sc2c1,6.19 µM
5,O=C(Nc1nc2c(F)cccc2s1)c1ccccn1,2.56 µM
6,O=C(Nc1nc2ccccc2s1)c1ccncc1,104 µM
7,O=C(Nc1nc2c(F)cc(F)cc2s1)c1ccccc1,30.9 µM
8,O=C(Nc1nc2ccccc2s1)c1cccnc1,129 µM
9,O=C(Nc1nc2ccc(F)cc2s1)c1ccccn1,3.32 µM
